Screening data: PubChem BioAssay, several laboratories
Neddylation inh: cullin neddylation inhibition; 0.58% of 360,000 active; P61081+Q13564; TR-FRET cullin neddylation, biochemical; inhibition, % at 25 µM; in the data active = inhibition above about 36%
Cardio protect: modulators protecting cardiomyocytes from myocardial damage; H9c2 cardiomyocytes, H2O2 injury protection, ATPLite, 2 h; protection from H2O2 cell death, % at 20 µM; 0.63% of 360,000 active;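 active = compounds giving at least 50% protection of heart cells from peroxide-induced death in the single-dose screen, raw or plate-pattern-corrected value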;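 note: 0% = DMSO wells with peroxide and 100% = DMSO wells without peroxide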
ASAP1 GAP inh: inhibitors of human ASAP1 ArfGAP activity. Q9ULH1. ASAP1-stimulated ARF1 GTP hydrolysis, GDP FP detection. inhibition, % at 16.5 µM. 0.19% of 360,000 active. AID 624377; in the data active = inhibition above about 25%;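 note: 0% = vehicle with enzyme and substrate and 100% = no enzyme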
ARFGAP1 inh: rat ARFGAP1 inhibition | AID 651572 | Arfgap1-stimulated ARF1 GTP hydrolysis, GDP FP detection | 0.26% of 360,000 active | inhibition, % at 16.5 µM;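 active = inhibition above a per-plate limit, mean inhibition of low control wells plus 3 SD, cut at about 25% in these data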;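 note: 0% = DMSO wells with enzyme and 100% = wells lacking Arfgap1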
Target sequence (Q62848 1-136 limits assumed): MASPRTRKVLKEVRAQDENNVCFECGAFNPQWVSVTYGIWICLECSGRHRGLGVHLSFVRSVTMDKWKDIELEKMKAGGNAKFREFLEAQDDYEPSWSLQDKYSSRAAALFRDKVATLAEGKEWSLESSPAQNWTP
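Material: truncated rat Arfgap1 GAP domain; Incubation: compound-enzyme preincubation 20 min, reaction 120 min, detection 60 min, 25 °C; Read-out: percent inhibition of Arfgap1-stimulated GTP hydrolysis; Technique: FP, GDP Alexa 633 tracer displaced from anti-GDP antibody, 620/688 nm; Controls: No-Arfgap1 wells (100%) versus DMSO full-reaction wells (0%); Replication: single well per compound.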
ARFGAP1 inh conf: confirmation of rat ARFGAP1 inhibitors; shares compounds with ARFGAP1 inh; ARFGAP1-stimulated ARF1 GTP hydrolysis, GDP tracer FP; inhibition, % at 16.5 µM; 30% of 890 active; AID 651608;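 active = average inhibition over triplicates above the hit cutoff set in the earlier primary screen, cut at about 25% in these data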;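 note: 0% = Arfgap1 plus ARF1-GTP with DMSO and 100% = wells lacking Arfgap1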
Target sequence (Q62848 whole entry, looked up): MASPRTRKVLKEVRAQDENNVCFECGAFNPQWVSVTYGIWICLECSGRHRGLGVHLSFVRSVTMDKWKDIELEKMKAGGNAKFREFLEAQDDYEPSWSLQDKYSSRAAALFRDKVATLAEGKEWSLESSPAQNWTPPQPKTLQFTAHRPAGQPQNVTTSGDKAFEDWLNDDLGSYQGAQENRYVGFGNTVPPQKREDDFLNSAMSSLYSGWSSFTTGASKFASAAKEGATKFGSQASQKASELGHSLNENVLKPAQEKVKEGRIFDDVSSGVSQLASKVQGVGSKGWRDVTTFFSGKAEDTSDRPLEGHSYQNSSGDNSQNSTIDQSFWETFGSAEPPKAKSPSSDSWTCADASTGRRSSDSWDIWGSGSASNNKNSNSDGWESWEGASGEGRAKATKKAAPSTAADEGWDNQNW
* = called active by the depositor. Hits are enriched below; roughly 1.6% of the tested compounds scored in any of these assays.

How did CN(CC(=O)Nc1ccc2c(c1)OCCO2)Cc1nc2ccccc2c(=O)[nH]1 do in these assays?
Neddylation inh: -13.1; Cardio protect: 20.9; ASAP1 GAP inh: -7.2; ARFGAP1 inh: 4.3

What do the screens show for `COc1ccc(CN(C2CCCC2)S(=O)(=O)c2cc(Br)ccc2Br)c(OC)c1`?
ASAP1 GAP inh: 5.2; ARFGAP1 inh: -15.0

Results for COc1ccc(O)c(/C=N/NC(=O)c2ccc(CSc3nc(C)cc(C)n3)cc2)c1 ?
Neddylation inh: 10.7; Cardio protect: 56.7*; ASAP1 GAP inh: 12.7; ARFGAP1 inh: 30.1*; ARFGAP1 inh conf: 32.8*

Results for COc1ccc(-c2cc(C(=O)N3CCCC3)c3ccccc3n2)cc1OC ?
Neddylation inh: 32.5; Cardio protect: 10.2; ASAP1 GAP inh: 1.3; ARFGAP1 inh: 4.1

How did O=c1ccn2c(n1)OC1CC2OC1COC(c1ccccc1)(c1ccccc1)c1ccccc1 (stereo not drawn) do in these assays?
ASAP1 GAP inh: -7.9; ARFGAP1 inh: 3.6

Results for C[C@@H]1CN([C@@H](C)CO)C(=O)CCCn2cc(nn2)CO[C@H]1CN(C)C(=O)Nc1cccc(F)c1 ?
ASAP1 GAP inh: -14.8; ARFGAP1 inh: 0.7

Results for Cc1ccccc1NC(=O)NCCCN1CCN(C2CCCCC2)CC1 ?
Neddylation inh: -1.8; Cardio protect: 5.4; ASAP1 GAP inh: -4.8; ARFGAP1 inh: -0.2

How did COc1ccc(-c2cc(NC(=O)Cc3c(C)[nH]c4ccccc34)ccc2Nc2cccnc2)cc1OC do in these assays?
ASAP1 GAP inh: 8.1; ARFGAP1 inh: 5.9

How did Cc1cc(=O)oc2cc(OCc3ccc(C(=O)OCC(=O)Nc4ccccc4OC(F)F)cc3)ccc12 do in these assays?
Neddylation inh: 24.3; Cardio protect: 10.3; ASAP1 GAP inh: 14.7; ARFGAP1 inh: 41.9*; ARFGAP1 inh conf: 50.0*

What do the screens show for `COc1cc(C(O)c2nc(-c3cc4ccccc4o3)cs2)ccc1F` (stereo not drawn)?
Neddylation inh: -37.3; Cardio protect: -10.5; ASAP1 GAP inh: 17.4; ARFGAP1 inh: 28.4*; ARFGAP1 inh conf: 7.0

How did CC(C)C[C@@H]1COc2cccc(N3CCC[C@H]3CO)c2S(=O)(=O)N1 do in these assays?
Neddylation inh: -3.5; ASAP1 GAP inh: -9.0; ARFGAP1 inh: -3.9

What do the screens show for `CCCCn1c(N)c(N(CCOC)C(=O)c2c(C)noc2C)c(=O)[nH]c1=O`?
Neddylation inh: 4.8; Cardio protect: -0.5; ASAP1 GAP inh: 7.2; ARFGAP1 inh: 25.1*; ARFGAP1 inh conf: -0.9

How did CN(C)S(=O)(=O)Nc1ccc2c(c1)Cc1ccccc1-2 do in these assays?
Neddylation inh: -7.1; Cardio protect: -7.6; ASAP1 GAP inh: -12.5; ARFGAP1 inh: 28.1*; ARFGAP1 inh conf: -5.8

Results for O=C(NCCC1=CCCCC1)c1c(O)nc2ccccn2c1=O ?
Neddylation inh: 36.5; Cardio protect: -4.8; ASAP1 GAP inh: -4.6; ARFGAP1 inh: -2.7

How did Cc1nn(Cc2ccc(C(=O)Nc3ccc(C(=O)OC(C)C)cc3)o2)c(C)c1Cl do in these assays?
Neddylation inh: 29.1; Cardio protect: -16.4; ASAP1 GAP inh: 14.6; ARFGAP1 inh: 25.9*; ARFGAP1 inh conf: 26.7*

Results for COc1cc(/C=N/Nc2ncnc3sc4c(c23)CCC4)ccc1O ?
Neddylation inh: 5.9; Cardio protect: 17.8; ASAP1 GAP inh: 19.0; ARFGAP1 inh: 25.8*; ARFGAP1 inh conf: 11.3

Results for O=C(N[C@@H](Cc1cccnc1)C(=O)N1CCC[C@H]1C(=O)NCc1ccccc1)c1ccc(Cl)c(Cl)c1 ?
ASAP1 GAP inh: -5.9; ARFGAP1 inh: -3.9

Results for COc1cc(C(C#N)N2CCC(c3ccccc3)=N2)ccc1O (stereo not drawn) ?
Neddylation inh: -11.9; Cardio protect: -3.1; ASAP1 GAP inh: -11.9; ARFGAP1 inh: 27.0*; ARFGAP1 inh conf: -3.5

How did Cc1nc2ccc(NC(=O)c3ccc(Br)o3)cc2s1 do in these assays?
Neddylation inh: -3.7; Cardio protect: -8.4; ASAP1 GAP inh: 12.6; ARFGAP1 inh: 8.3

What do the screens show for `Oc1cccc(/C=N/Nc2nn3cnnc3c3ccccc23)c1`?
Neddylation inh: -8.2; Cardio protect: 1.1; ASAP1 GAP inh: -7.9; ARFGAP1 inh: 0.7

How did COC(=O)[C@]12C[C@H](CC(=O)N3CCC(c4ccccc4)CC3)C(=O)N(CCC3=CCCCC3)C1=C[C@H](C(C)(C)C)O[C@@H]2C do in these assays?
ASAP1 GAP inh: 1.2; ARFGAP1 inh: -2.1

How did NC(=O)c1ccc(NC(=O)COC(=O)/C=C/c2cn(-c3ccccc3)nc2-c2cccnc2)cc1 do in these assays?
Neddylation inh: -36.0; Cardio protect: 4.8; ASAP1 GAP inh: 12.2; ARFGAP1 inh: 30.0*; ARFGAP1 inh conf: 45.9*

How did Cc1cc(NC(=O)c2ccc(C)c([N+](=O)[O-])c2)no1 do in these assays?
Neddylation inh: -12.4; Cardio protect: 15.0; ASAP1 GAP inh: -0.3; ARFGAP1 inh: 8.2

What do the screens show for `Cc1ccc(C2NC(=O)c3c(sc4c3CCN(C)C4)N2)s1` (stereo not drawn)?
Cardio protect: -4.4; ASAP1 GAP inh: -0.2; ARFGAP1 inh: -12.1

How did Cc1[nH]c2c(C)cccc2c1CCNC(=O)c1ccc2c(c1[N+](=O)[O-])C(=O)c1ccccc1C2=O do in these assays?
Neddylation inh: -26.3; Cardio protect: 11.0; ASAP1 GAP inh: -8.7; ARFGAP1 inh: 25.6*; ARFGAP1 inh conf: 11.1

Results for Cc1cc(C)c2c(N)c(C(=O)c3ccc(Cl)cc3Cl)sc2n1 ?
Cardio protect: -5.2; ASAP1 GAP inh: -5.9; ARFGAP1 inh: 0.0

How did Cc1nc2ccc(C(=O)N3c4ccccc4N=C(c4ccc(C(F)(F)F)cc4)C3C(=O)NC(C)(C)C)cc2[nH]1 (stereo not drawn) do in these assays?
ASAP1 GAP inh: 8.6; ARFGAP1 inh: 25.7*; ARFGAP1 inh conf: -0.8

How did Cc1ccc(C)c(Oc2cc(NC(=O)CCCn3nc(C)c([N+](=O)[O-])c3C)cc([N+](=O)[O-])c2)c1 do in these assays?
Neddylation inh: -13.1; Cardio protect: -18.0; ASAP1 GAP inh: 6.0; ARFGAP1 inh: 26.4*; ARFGAP1 inh conf: 1.5

Results for O=C(COC(=O)c1ccc(O)cc1)Nc1cc(S(=O)(=O)N2CCCCCC2)ccc1Cl ?
Neddylation inh: -4.2; Cardio protect: -12.3; ASAP1 GAP inh: -3.4; ARFGAP1 inh: 26.4*; ARFGAP1 inh conf: 0.6

How did O=C(NCCc1ccc(F)cc1)c1cccc(NC(=O)c2ccccc2)c1 do in these assays?
Neddylation inh: 0.7; Cardio protect: 11.8; ASAP1 GAP inh: 12.8; ARFGAP1 inh: 37.0*; ARFGAP1 inh conf: 3.1

How did O=c1nc2c(-c3ccccc3F)n[nH]n2c2ccccc12 do in these assays?
Cardio protect: -3.1; ASAP1 GAP inh: -5.2; ARFGAP1 inh: -4.1
